This is a sample that favours compounds with a hit; in the whole collection about 4.9% have one here.
STAT1 inh-1 = STAT1 signaling inhibition; inhibition, % at 5.5 µM; NIH 3T3 STAT1-luciferase reporter, IFN-gamma, luminescence; actives 0.35% (n = 200,000); AID 920;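 active = inhibition above a set limit, the mean inhibition across all tested compounds plus 3 SD, cut at about 34% in these data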;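 note: 0% = IFN-gamma with DMSO and 100% = IFN-gamma with 300 µM nifuroxazide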
STAT3 act = increases IL-6 driven STAT3 reporter signal; U3A cells, IL-6 STAT3-luciferase reporter, luminescence; 100% = signal with IL-6 EC80 alone; activation (% of control), % at 5.6 µM; actives 0.91% (n = 190,000); AID 871;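 active = activation above the screen-wide mean of compound activation plus 3 SD, cut at about 130% in these data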;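 note: 0% = background luminescence of wells with medium and substrate only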
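Test system: Human STAT1-deficient U3A cells with stable STAT3-luciferase reporter | Also added: Interleukin-6, 33 ng/mL | Timing: Compound pre-incubation 1 h before IL-6, then 6 h stimulation at 37 °C | Technique: Luciferase reporter luminescence | Read-out: Percent of IL-6-only median luminescence | Benchmarks: IL-6-only wells as 100% reference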
APP 5'UTR act = activates APP 5'UTR luciferase reporter; SH-SY5Y APP 5'UTR luciferase reporter, luminescence; zero percent = DMSO vehicle wells; activation, % at 2 µM; actives 1% (n = 190,000);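 active = activation above a set limit, based on mean plus 3 SD of controls, cut at about 140% in these data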
STAT3 blocker = STAT3 signaling inhibition. U3A cells, IL-6 STAT3-luciferase reporter, luminescence; host cell line lacks STAT1. inhibition, % at 5.5 µM. actives 0.89% (n = 190,000). AID 862;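 active = inhibition above the mean inhibition across all screened compounds plus 3 SD, cut at about 44% in these data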;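 note: 0% = DMSO only wells and 100% = 100 µM nifuroxazide control wells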
STAT1 act = STAT1 signaling activation; NIH 3T3 STAT1-luciferase reporter, IFN-gamma, luminescence; 100% = IFN-gamma alone, no compound; activation (% of control), % at 5.5 µM; actives 2.6% (n = 200,000); AID 932;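 active = activation above the screen-wide mean activation plus 3 SD, cut at about 130% in these data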;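 note: raw ratio to IFN-gamma control signal so 100% means no change and 0% no light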
NF-kB expr up = compounds increasing NF-kB expression in human neuronal cells. NF-kB reporter expression; active compounds read high. AID 1239. fold change at 12.5 µM. actives 1.6% (n = 190,000); in the data active = fold change above about 3.3
STAT1 inh-2 = STAT1 inhibition, confirmation assay. shares compounds with STAT1 inh-1. NIH 3T3 STAT1-luciferase reporter, IFN-gamma, luminescence. actives 55% (n = 200). AID 1263. inhibition, % at 5.5 µM;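 active = triplicate mean inhibition exceeding the hit cutoff computed for the primary STAT1 screen, cut at about 35% in these data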;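 note: 0% = DMSO with IFN-gamma and 100% = 300 µM nifuroxazide with IFN-gamma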
NFkB inh = inhibits NF-kappaB, counter-screen to STAT1 inhibitors; shares compounds with STAT1 inh-1; HEK293T NF-kB luciferase reporter, TNF-alpha induced, luminescence; inhibition, % at 5.7 µM; actives 30% (n = 200);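 active = inhibition above the mean of solvent-only control wells plus 3 SD of those wells, cut at about 15% in these data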;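 note: 0% = DMSO with TNF-alpha and 100% = MG-132 control with TNF-alpha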
STAT3 inh 2 = counter-screen for STAT1 inhibitors: STAT3 inhibition. shares compounds with STAT1 inh-1. U3A cells, IL-6 STAT3 luciferase reporter, luminescence; cells lacking STAT1. inhibition, % at 5.7 µM. actives 20% (n = 200);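 active = inhibition above the mean of solvent-only control wells plus 3 SD, set per campaign, cut at about 25% in these data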;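 note: 0% = IL-6 plus DMSO and 100% = IL-6 plus nifuroxazide control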
* = called active by the depositor; / = no result shown.

SMILES	STAT1 inh-1	STAT3 act	APP 5'UTR act	STAT3 blocker	STAT1 act	NF-kB expr up	STAT1 inh-2	NFkB inh	STAT3 inh 2
CCOC(=O)N1CCN(C(=S)NC(=O)c2cc(Br)ccc2Cl)CC1	44*	96	16	7	58	0.95	20	-8	0
CCOC(=O)C1=C(CC)Nc2ccccc2N=C1NC(=O)c1ccc(OC)c(S(=O)(=O)N2CCCCC2C)c1 (centres undefined)	37*	107	17	-6	65	1.1	17	-2	-22
Cc1onc(-c2ccccc2Cl)c1-c1nc(-c2ccncc2)no1	-11	101	-5	2	110	0.89	/	/	/
Cc1cccc(/C=C(\c2nc3ccccc3[nH]2)S(=O)(=O)c2ccccc2)c1	38*	95	-12	9	65	1.5	47*	5	18
CC(C)C(=O)Nc1ncc(Cc2ccccc2Cl)s1	7	94	-15	10	92	1.8	/	/	/
COc1ccccc1-c1cc(C(F)(F)F)nc(S(C)(=O)=O)n1	40*	90	-4	10	63	0.87	44*	-8	-33
C#Cc1ccc([C@@H]2C=C(C(=O)OCC=C)O[C@H](OCC)[C@H]2CCCO)cc1	37*	/	-6	/	67	0.86	22	-1	2
CCNC(=S)Nc1ccccc1-c1ccccc1	-5	101	13	2	104	1	/	/	/
COc1ccc(-c2cc(CNS(=O)(=O)c3ccccc3)on2)cc1	3	102	14	3	97	1.2	/	/	/
O=C(c1ccc(F)cc1)C1CCN(C(=O)Nc2ccccc2Cl)CC1	8	97	19	12	91	1.1	/	/	/
Cc1ccc(S(=O)(=O)N2CCN(C(C(=O)Nc3ccc(F)cc3)c3ccccc3)CC2)cc1 (centres undefined)	43*	106	17	-8	61	1.1	47*	-5	-27
COc1cc(/C=N\n2nnnc2N)ccc1OCc1ccc(F)cc1	-13	75	3	30	112	0.88	/	/	/
c1ccc(CNc2ncnc3c2cnn3-c2ccccc2)cc1	-30	99	-18	7	127	2.1	/	/	/
CCO[C@@H]1OC(C(=O)N2CCOCC2)=C[C@H](c2coc3ccccc3c2=O)[C@H]1CCCO	2	/	8	/	100	1.4	/	/	/
O=C(/C=C/c1ccco1)Nc1cccnc1	-22	103	10	3	120	/	/	/	/
Cn1c(C(=O)N2CCN(c3ccc([N+](=O)[O-])cc3)CC2)cc2c(=O)[nH]c3ccccc3c21	51*	87	-2	19	52	1.1	34*	5	8
O=S(=O)(/N=C(/c1ccccc1)N1CCCCC1)c1ccccc1	-5	103	-2	-4	105	1.4	/	/	/
Oc1ccc(Oc2ccc3c(C(F)(F)F)cc(C(F)(F)F)nc3n2)cc1	62*	85	31	20	44	0.61	54*	23*	14
COc1ccccc1Nc1nc(-c2c(C)nc3ncccn23)cs1	39*	68	-3	40	62	0.97	36*	5	30*
O=C(Nc1cc(C(=O)N2CCCC2)ccc1N1CCCC1)c1ccccc1F	51*	89	-2	17	53	0.66	48*	11	8
CCCNc1ncnc2nc[nH]c12	-7	95	13	6	107	1.2	/	/	/
Cc1cccc2nc(CSc3nc4ccccc4o3)cn12	-16	94	24	9	114	1.4	/	/	/
c1ccc(-n2cnnc2SCc2cn3ccsc3n2)cc1	13	89	3	15	88	0.94	/	/	/
COc1ccc(-c2cc(C(F)(F)F)nc(S(=O)(=O)CCCC(=O)Nc3cc(C)on3)n2)cc1OC	51*	100	-1	8	52	0.97	46*	5	-63
CCN(CC)C(=O)c1cc2c(=O)c3cc(F)ccc3oc2nc1C	-27	98	16	13	122	1.4	/	/	/
SMILES	STAT1 inh-1	STAT3 act	APP 5'UTR act	STAT3 blocker	STAT1 act	NF-kB expr up	STAT1 inh-2	NFkB inh	STAT3 inh 2
CCc1c(C)nc(SCC(N)=O)c(C#N)c1C	-6	98	/	2	104	1	/	/	/
Cc1cc(-c2ccccc2)nc(=O)[nH]1	2	101	5	4	98	0.98	/	/	/
CCOC(=O)c1c(C)nc2sc3c(=O)n(-c4ccc(OC)cc4)nnc3c2c1-c1ccc(OC)cc1	50*	95	-8	8	56	0.81	48*	9	9
Cc1nn(Cc2ccc(Cl)c(Cl)c2)c(C)c1NC(=O)c1cc(-c2ccc3c(c2)OCO3)on1	37*	89	-52	13	67	0.86	27	8	18
Cn1c(-c2ccccc2)c(C(=O)CCl)c2ccccc21	37*	98	12	9	65	1	36*	40*	7
COc1cccc(-n2nnnc2S(C)(=O)=O)c1	35*	90	-4	12	66	1.1	44*	9	-48
O=C(Nc1ccc2c(c1)OCCO2)C(=S)NCc1ccccc1	-14	101	30	0	112	1.9	/	/	/
CCCCNCCOc1ccccc1-c1ccccc1	15	108	23	-13	86	0.84	/	/	/
CCCCCCC(=O)N(O)C1CC(=O)N(Cc2ccccc2)C1=O (centres undefined)	35*	83	0	22	68	1.4	30	11	22
O=C(CCCN1C(=O)CCC1=O)Nc1ccc2c(c1)OCO2	1	95	15	10	99	1.3	/	/	/
COc1ccc(CCNC(=O)Cn2c(=O)n(-c3cc(F)ccc3F)c(=O)c3sccc32)cc1OC	53*	97	4	8	51	0.77	34	3	7
Cc1[nH]n(-c2ccccc2)c(=O)c1/C=N/O	0	103	10	-1	100	1.2	/	/	/

High-throughput results (PubChem BioAssay)
